Shown are actives, neighbours in structure and some others; about 2.4% of the full set was active somewhere.
CSN inh: inhibitors of CSN-mediated cullin deneddylation, primary screen, biochemical, fluorescence polarization, uHTS. COP9 signalosome complex subunit 5 (Homo sapiens), Q92905. Purified CSN, SCF-Nedd8-OG deneddylation. 0.38% of 360,000 active. inhibition, % at 12.5 µM;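 active = pattern-corrected inhibition above about 35%, with an unprinted fluorescence ratio check between 0.5 and 1.5, limit read from the data, passing the limit was not always enough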;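 note: 0% = enzyme with substrate and 100% = substrate without enzyme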
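Material: purified human Csn5 enzyme expressed in HEK293T cells / Medium: Tris buffer pH 7.5, NaCl, DTT, Tween-20, trehalose, ovalbumin / Compound dosing: 12.5 µM single point / Schedule: 90 min incubation of compound, enzyme and substrate at room temperature / Signal: fluorescence polarization of the substrate / Control set: no-enzyme wells high, enzyme-with-substrate wells low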
HNF4A DNA FP: change in binding of human HNF4A to DNA, primary screen, biochemical, fluorescence polarization, FITC-DNA | Hepatocyte nuclear factor 4-alpha (Homo sapiens), P41235 | 1 h | activity change, % at 10 µM | 0.3% of 360,000 active; in the data active = activity change above about 30%, passing the limit was not always enough
TbMetRS inhib: T. brucei MetRS inhibitors, primary screen, biochemical, luminescence. methionyl-tRNA synthetase (Trypanosoma brucei brucei). purified T. brucei MetRS, ATP depletion, Kinase-Glo luminescence. inhibition, % at 11.9 µM. 0.4% of 360,000 active;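 active = inhibition above a per-plate cutoff of the control wells' mean inhibition plus 3 SD, cut at about 5.5% in these data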;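 note: 0% = DMSO wells median and 100% = median of wells with control inhibitor compound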
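System: purified T. brucei MetRS enzyme / Detection: Kinase-Glo luciferase luminescence reporting remaining unconsumed ATP / Medium: HEPES buffer with MgCl2, KCl, DTT, spermine, BSA, pyrophosphatase / Replication: singlicate, one well per compound / Evaluation: percent inhibition relative to median high and low control wells / Schedule: 2 h aminoacylation at 25 °C after 15 min preincubation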
Rpn11 block: Rpn11 (PSMD14) deubiquitinase inhibitors, primary screen, biochemical, fluorescence polarization, uHTS. inhibition, % at 20 µM. human 26S proteasome, Ub4-pepOG fluorescence polarization; 20S core pre-blocked with epoxomicin. 0.59% of 360,000 active;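 active = inhibition at 20 µM, scaled to each plate's controls, above about 33%, limit read from the data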
Neddylation inh: inhibitors of cullin neddylation, primary screen, biochemical, TR-FRET, uHTS, NAE and Ubc12 | NEDD8-conjugating enzyme Ubc12 (Homo sapiens) + NEDD8-activating enzyme E1 regulatory … | inhibition, % at 25 µM | 0.58% of 360,000 active | AID 651699, 2012; in the data active = inhibition above about 36%
PREPL inh: PREPL enzyme inhibitors, primary screen, biochemical, fluorescence polarization; 0.68% of 320,000 active; Prolyl endopeptidase-like (Homo sapiens), Q4J6C6; recombinant PREPL, fluorescence polarization activity-based probe; inhibition, % at 5.96 µM; in the data active = inhibition above about 43%;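 note: 0% = enzyme with DMSO and 100% = wells lacking enzyme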
Target sequence (Q4J6C6 whole entry, looked up): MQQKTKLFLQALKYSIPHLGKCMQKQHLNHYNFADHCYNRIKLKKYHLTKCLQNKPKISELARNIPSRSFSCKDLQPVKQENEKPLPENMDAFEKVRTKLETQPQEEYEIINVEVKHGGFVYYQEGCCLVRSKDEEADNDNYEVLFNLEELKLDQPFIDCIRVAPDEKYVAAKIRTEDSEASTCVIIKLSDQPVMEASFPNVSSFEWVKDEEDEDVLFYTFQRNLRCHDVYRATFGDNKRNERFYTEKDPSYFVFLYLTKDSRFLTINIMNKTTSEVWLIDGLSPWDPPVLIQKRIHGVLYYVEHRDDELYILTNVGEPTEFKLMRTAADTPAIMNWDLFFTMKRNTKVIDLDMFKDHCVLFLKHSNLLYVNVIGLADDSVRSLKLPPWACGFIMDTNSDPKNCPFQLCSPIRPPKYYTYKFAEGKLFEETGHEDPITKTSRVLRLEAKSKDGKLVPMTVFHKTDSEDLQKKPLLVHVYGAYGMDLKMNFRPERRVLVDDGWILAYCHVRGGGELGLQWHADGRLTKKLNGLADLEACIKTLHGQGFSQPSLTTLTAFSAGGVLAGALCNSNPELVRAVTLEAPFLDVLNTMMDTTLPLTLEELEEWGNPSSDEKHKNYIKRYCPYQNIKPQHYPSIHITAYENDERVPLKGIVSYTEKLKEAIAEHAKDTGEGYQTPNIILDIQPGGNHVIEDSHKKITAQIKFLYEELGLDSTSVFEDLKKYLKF
Tb MetRS conf: T. brucei MetRS inhibitors, confirmation, biochemical, luminescence; shares compounds with TbMetRS inhib; T. brucei MetRS enzyme, luminescence (ATP depletion); inhibition, % at 11.9 µM; 93% of 1,400 active; in the data active = inhibition above about 7%
Jurkat tox: Jurkat T cell cytotoxicity, cytotoxicity control for T. brucei MetRS inhibitor project, luminescence, high throughput; Jurkat cells viability, ATP luminescence; 12% of 1,400 active; shares compounds with TbMetRS inhib; inhibition, % at 8.3 µM; in the data active = inhibition above about 15%;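 note: 0% = vehicle and 100% = reference inhibitor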
Tb MetRS inh FP: T. brucei MetRS inhibitors, orthogonal assay for T. brucei MetRS inhibitor project, biochemical, fluorescence polarization | shares compounds with TbMetRS inhib | purified T. brucei MetRS | inhibition, % at 11.9 µM | 44% of 1,400 active | AID 651607, 2012; in the data active = inhibition above about 17%;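 note: 0% = vehicle wells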
* = called active by the depositor; . = not tested or not shown.

SMILES	CSN inh	HNF4A DNA FP	TbMetRS inhib	Rpn11 block	Neddylation inh	PREPL inh	Tb MetRS conf	Jurkat tox	Tb MetRS inh FP
CC(C)Cc1nnc(NC(=O)CCC(=O)Nc2ccccc2)s1	-3	-3	0	-1	0	-3	.	.	.
Oc1[nH]c(=S)sc1C=C1N=c2ccccc2=N1	10	11	6.5*	1	-30	0	15*	5	6
COc1ccccc1NC(=O)CCC(=O)Nc1ccccc1OC	-3	3	0	8	0	-4	.	.	.
O=C(Nc1ccc2nc(-c3cccnc3)[nH]c2c1)C12CC3CC(CC(C3)C1)C2	1	-1	0	0	.	6	.	.	.
Cc1ccc(NC(=O)CN(C)C(=O)Cc2ccc(Cl)cc2Cl)cc1	0	4	54*	5	-8	2	67*	-2	42*
COc1ccc(S(=O)(=O)N2c3cc(Cl)ccc3Oc3nc4ccccc4nc32)cc1	4	3	-2	0	28	1	.	.	.
NC(=O)COC(=O)CNC(=O)c1sc2ccccc2c1Cl	-3	5	0	7	-71	-4	.	.	.
Cc1ccc(C(=O)NCCc2nc3ccccc3[nH]2)cc1[N+](=O)[O-]	-1	0	77*	1	-24	2	78*	20*	59*
C/C=C/c1cccc(-c2nc(C(=O)NC3Cc4ccccc4C3)cc3c2[C@@H](CCO)N(C(C)=O)C3)c1	-4	-4	-1	.	-12	.	.	.	.
NC(c1csc(Nc2ccc(C(=O)NCCCO)cn2)n1)c1ccccc1Cl (stereo unspecified)	0	2	0	2	11	.	.	.	.
O=C1C2Sc3[nH]c(=O)sc3C(c3cc([N+](=O)[O-])ccc3O)C2C(=O)N1c1ccccc1 (stereo unspecified)	-3	2	16*	15	-15	4	19*	0	12
Cc1cc(C(=O)COC(=O)c2ccc(O)cc2O)c(C)n1C(C)C	1	2	0	-6	-9	8	.	.	.
O=C(c1ccc(Cl)cc1)c1c[nH]c(C(=O)NNc2cccc(Cl)n2)c1	-1	5	22*	-5	2	5	28*	-7	14
CN(CCC(=O)Nc1ccc(Cl)cc1)Cc1ccccc1	0	1	14*	6	8	-10	31*	8	15
CC(C)Oc1ccc(S(=O)(=O)N2CCCCC2)cc1NC(=O)C1CSC2(C)CCC(=O)N12 (stereo unspecified)	-4	0	0	1	0	3	.	.	.
COc1cc(Cn2c3ccc(NC(=S)NCc4ccc(C)cc4)cc3c(=O)n2C)ccc1F	0	-4	7.9*	4	.	.	28*	1	16
O=C(CSc1nc2ccccc2[nH]1)NCCc1ccc(Cl)cc1	7	-5	32*	-4	2	-21	37*	1	17*
CC1=Nc2ccccc2/C1=C/c1sc(=O)n(CC(=O)N2CCCC2)c1O	0	3	-1	-3	-11	5	.	.	.
CC(NC(=O)C1CCN(C(=O)c2ccc(F)cc2)CC1)c1ccc(S(N)(=O)=O)cc1 (stereo unspecified)	2	5	0	0	-1	4	.	.	.
CCCc1c(NC(=O)Nc2ccc(F)cc2)cnn1-c1ccccc1	-1	-1	7.1*	1	-8	19	17*	-7	8
CN(C)S(=O)(=O)c1ccc(N2CCCC2)c(C(=O)NNC(=O)COc2ccc(Cl)cc2)c1	9	1	0	31	6	12	.	.	.
CCNC(=O)C1(C)CCN(C(=O)CCc2ccccc2)C1 (stereo unspecified)	-4	3	0	-2	4	.	.	.	.
Cc1ccc2[nH]c3c(NCc4ccco4)ncnc3c2c1	1	3	45*	7	.	26	54*	28*	26*
O=C(CCCOc1ccc(Cl)cc1Cl)N/N=C/c1ccccc1O	-4	1	37*	-2	30	-21	80*	82*	76*
O=S(=O)(c1ccc2nc(COc3ccc(Cl)cc3Cl)[nH]c2c1)N1CCOCC1	3	-3	12*	-6	-1	10	21*	9	14
SMILES	CSN inh	HNF4A DNA FP	TbMetRS inhib	Rpn11 block	Neddylation inh	PREPL inh	Tb MetRS conf	Jurkat tox	Tb MetRS inh FP
O=C(C[C@H]1C(=O)N(CCc2ccccc2)C[C@@H]1c1ccccc1)Nc1ccccc1	-3	3	-1	-2	6	.	.	.	.
COc1ccc(/C=C/C(=O)OCC(=O)Nc2cc3oc4ccccc4c3cc2OC)cc1	.	.	.	.	.	5	.	.	.
Cc1nnc(NC(=O)CSc2nnc3c(n2)[nH]c2ccc(Br)cc23)s1	25	5	12*	32	-9	-1	63*	11	54*
Fc1ccccc1NC(=S)NCCc1cccc(Cl)c1	4	-3	6.0*	5	5	.	17*	6	9
COc1ccc2[nH]c3c(c2c1)CCN1C(=O)C(CC(=O)NCC24CC5CC(CC(C5)C2)C4)C[C@H](C(=O)N(C(C)C)C(C)C)[C@@]31C (stereo partly specified)	4	1	0	23	0	.	.	.	.
CCC(=O)c1c[nH]c(C(=O)NCc2cccc(C(F)(F)F)c2)c1	0	-1	6.0*	4	-14	11	12*	5	9
CN(C)CCCCOc1ccc(Br)cc1Cl	-6	2	8.0*	-3	-2	-1	21*	7	11
COc1ccc(C(=O)NCC(C)NC(=O)c2ccc(OC)c(OC)c2)cc1OC (stereo unspecified)	1	2	-1	-8	-1	6	.	.	.

Bioassay records: PubChem, several laboratories
